In ChEMBL document CHEMBL1649200, “Concurrent titration and determination of antibiotic resistance in ureaplasma species with identification of novel point mutations in genes associated with resistance” (2009):
Values after ≈ are worked out from the molar mass of the structure shown.

What was measured:
Format in all cases: functional
Ureaplasma parvum [1] = test: Antimicrobial activity against Ureaplasma parvum SV6 isolate HPA23 after 48 hrs by modified broth microdilution technique; details: SV6 isolate HPA23, 48 h
Summary of the method: (§1)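 Full-plate broth microdilution in ureaplasma selective medium (10% porcine serum, urea, phenol red, starting pH 6.65). A doubling-dilution antibiotic gradient from 64 to 0.0625 mg/liter is run, with an antibiotic-free column. An overnight culture of unknown CCU is added 1:10, then titrated 10-fold at right angles. Plates are sealed and held 48 h at 37°C. The MIC is the lowest concentration preventing colour change, read at 10⁴ CCU relative to the antibiotic-free control.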

Ureaplasma parvum [2] = test: Antimicrobial activity against Ureaplasma parvum SV14 isolate HPA32 after 48 hrs by modified broth microdilution technique; details: SV14 isolate HPA32, 48 h; summary of the method: as §1
Ureaplasma urealyticum [3] = test: Antimicrobial activity against Ureaplasma urealyticum isolate HPA3 after 48 hrs by modified broth microdilution technique; details: isolate HPA3, 48 h; summary of the method: as §1
Ureaplasma urealyticum [4] = test: Antimicrobial activity against Ureaplasma urealyticum isolate HPA17 after 48 hrs by modified broth microdilution technique; details: isolate HPA17, 48 h; summary of the method: as §1
Ureaplasma parvum [5] = test: Antimicrobial activity against Ureaplasma parvum SV1 isolate UHWQ3 after 48 hrs by modified broth microdilution technique; details: SV1 isolate UHWQ3, 48 h; summary of the method: as §1
Ureaplasma parvum [6] = test: Antimicrobial activity against Ureaplasma parvum isolate UHWP2 after 48 hrs by modified broth microdilution technique; details: isolate UHWP2, 48 h; summary of the method: as §1
Ureaplasma urealyticum [7] = test: Antimicrobial activity against Ureaplasma urealyticum isolate HPA6 after 48 hrs by modified broth microdilution technique; details: isolate HPA6, 48 h; summary of the method: as §1
Ureaplasma urealyticum [8] = test: Antimicrobial activity against Ureaplasma urealyticum isolate HPA20 after 48 hrs by modified broth microdilution technique; details: isolate HPA20, 48 h; summary of the method: as §1
Ureaplasma parvum [9] = test: Antimicrobial activity against Ureaplasma parvum SV1 isolate HPA18 after 48 hrs by modified broth microdilution technique; details: SV1 isolate HPA18, 48 h; summary of the method: as §1
Ureaplasma urealyticum [10] = test: Antimicrobial activity against Ureaplasma urealyticum isolate HPA12 after 48 hrs by modified broth microdilution technique; details: isolate HPA12, 48 h; summary of the method: as §1
Ureaplasma parvum [11] = test: Antimicrobial activity against Ureaplasma parvum SV1 isolate UHWO10 after 48 hrs by modified broth microdilution technique; details: SV1 isolate UHWO10, 48 h; summary of the method: as §1
Ureaplasma parvum [12] = test: Antimicrobial activity against Ureaplasma parvum isolate UHWJM after 48 hrs by modified broth microdilution technique; summary of the method: as §1
Ureaplasma parvum [13] = test: Antimicrobial activity against Ureaplasma parvum SV9 containing tetM gene; summary of the method: as §1

Row | SMILES | MIC (Ureaplasma parvum [1]) [µg/mL] | MIC (Ureaplasma parvum [2]) [µg/mL] | MIC (Ureaplasma urealyticum [3]) [µg/mL] | MIC (Ureaplasma urealyticum [4]) [µg/mL] | MIC (Ureaplasma parvum [5]) [µg/mL] | MIC (Ureaplasma parvum [6]) [µg/mL] | MIC (Ureaplasma urealyticum [7]) [µg/mL] | MIC (Ureaplasma urealyticum [8]) [µg/mL] | MIC (Ureaplasma parvum [9]) [µg/mL] | MIC (Ureaplasma urealyticum [10]) [µg/mL] | MIC (Ureaplasma parvum [11]) [µg/mL] | MIC (Ureaplasma parvum [12]) [µg/mL] | MIC (Ureaplasma parvum [13]) [µg/mL]
1 | CC[C@H]1OC(=O)[C@H](C)[C@@H](O[C@H]2C[C@@](C)(OC)[C@@H](O)[C@H](C)O2)[C@H](C)[C@@H](O[C@@H]2O[C@H](C)C[C@H](N(C)C)[C@H]2O)[C@](C)(O)C[C@@H](C)C(=O)[C@H](C)[C@@H](O)[C@]1(C)O [ERYTHROMYCIN] | 4 (≈ 5.45 µM) | 8 (≈ 10.9 µM) | 4 (≈ 5.45 µM) | 8 (≈ 10.9 µM) | 4 (≈ 5.45 µM) | 4 (≈ 5.45 µM) | 8 (≈ 10.9 µM) | 8 (≈ 10.9 µM) | 4 (≈ 5.45 µM) | 8 (≈ 10.9 µM) | > 64 | 4 (≈ 5.45 µM) | 4 (≈ 5.45 µM)
2 | C[C@H]1c2cccc(O)c2C(=O)C2=C(O)[C@]3(O)C(=O)C(C(N)=O)=C(O)[C@@H](N(C)C)[C@@H]3[C@@H](O)[C@@H]21.O [DOXYCYCLINE] | 16 | 0.25 | 0.5 | 0.25 | 0.25 | 0.5 | 0.5 | 0.5 | 0.25 | 0.5 | 0.25 | 0.5 | 64
3 | CC[C@H]1OC(=O)[C@H](C)[C@@H](O[C@H]2C[C@@](C)(OC)[C@@H](O)[C@H](C)O2)[C@H](C)[C@@H](O[C@@H]2O[C@H](C)C[C@H](N(C)C)[C@H]2O)[C@](C)(OC)C[C@@H](C)C(=O)[C@H](C)[C@@H](O)[C@]1(C)O [CLARITHROMYCIN] | < 0.125 | < 0.125 | < 0.125 | < 0.125 | < 0.125 | < 0.125 | < 0.125 | < 0.125 | < 0.125 | < 0.125 | 4 (≈ 5.35 µM) | < 0.125 | 
4 | O=C(O)c1cn(C2CC2)c2cc(N3CCNCC3)c(F)cc2c1=O [CIPROFLOXACIN] | < 2 | < 2 | 4 (≈ 12.1 µM) | 4 (≈ 12.1 µM) | 4 (≈ 12.1 µM) | 4 (≈ 12.1 µM) | 4 (≈ 12.1 µM) | 4 (≈ 12.1 µM) | 8 (≈ 24.1 µM) | 4 (≈ 12.1 µM) | 4 (≈ 12.1 µM) | 4 (≈ 12.1 µM) | 
5 | CC[C@H]1OC(=O)[C@H](C)[C@@H](O[C@H]2C[C@@](C)(OC)[C@@H](O)[C@H](C)O2)[C@H](C)[C@@H](O[C@@H]2O[C@H](C)C[C@H](N(C)C)[C@H]2O)[C@](C)(O)C[C@@H](C)CN(C)[C@H](C)[C@@H](O)[C@]1(C)O [AZITHROMYCIN] | < 0.25 | < 0.25 | 0.5 (≈ 0.668 µM) | 0.5 (≈ 0.668 µM) | < 0.25 | < 0.25 | < 0.25 | < 0.25 | < 0.25 | < 0.25 | 2 (≈ 2.67 µM) | < 0.25 | 
6 | CN(C)[C@@H]1C(O)=C(C(N)=O)C(=O)[C@@]2(O)C(O)=C3C(=O)c4c(O)cccc4[C@@](C)(O)[C@H]3C[C@@H]12 [TETRACYCLINE] | 64 (≈ 144 µM) | 1 (≈ 2.25 µM) | 2 (≈ 4.5 µM) | 1 (≈ 2.25 µM) | 1 (≈ 2.25 µM) | 2 (≈ 4.5 µM) | 2 (≈ 4.5 µM) | 2 (≈ 4.5 µM) | 2 (≈ 4.5 µM) | 2 (≈ 4.5 µM) | 1 (≈ 2.25 µM) | 2 (≈ 4.5 µM) | > 64
